Experimental data collected from several papers.
Effect on: cell growth or viability

SMILES	cell line	test	conditions	endpoint	result
Cc1cc(Nc2ncc(Cl)c(Nc3ccccc3S(=O)(=O)C(C)C)n2)c(OC(C)C)cc1C1CCNCC1	KARPAS-299	MTT	0.55556 µg/mL, 72 h	inhibition	73.4%
COC(C)(C)CCC[C@](C)(O)[C@H]1CC[C@]2(C)[C@@H]1[C@H](O)C[C@@H]1[C@@]3(C)CC[C@H](O)C(C)(C)[C@@H]3CC[C@]12C	NCI-H358	MTT	72 h	IC20	4.48 µM
C[C@@H](Oc1cc(-c2cnn(C3CCNCC3)c2)cnc1N)c1c(Cl)ccc(F)c1Cl	KARPAS-299	MTT	1 µg/mL, 72 h	inhibition	85.2%
CC(C)C[C@H](NC(=O)[C@H](Cc1ccccc1)NC(=O)c1cnccn1)B(O)O	HEC-1-A	ATP luminescence	–	IC50	0.017 µM
COc1cc(-c2ccc(-c3ccc(C(=N)N)nc3)s2)cc(OC)c1OC	CAKI-1	–	–	GI50	1.59 µM
Cc1cc(C)cc(COc2cc3c(cc2OCc2cc(C)cc(C)c2)C2CC(O)(Cc4cn(CCOCCOCCOCCOc5ccc6c(c5)C(=O)N(C5CCC(=O)NC5=O)C6=O)nn4)CC(C)N2CC3)c1 (stereo not drawn)	ASPC1	MTT	–	IC50	1.12 µM
C=CC(=O)N1CCC[C@@H](n2nc(-c3ccc(Oc4ccccc4)cc3)c3c(N)ncnc32)C1	KU812	–	48 h	GI50	3.08 µM
CN1C[C@H](C(=O)N[C@]2(C)O[C@@]3(O)[C@@H]4CCCN4C(=O)[C@H](Cc4ccccc4)N3C2=O)C[C@@H]2c3cccc4[nH]cc(c34)C[C@H]21	WI-38	MTT	72 h	EC50	80 µM
CC(C)=CCC[C@](C)(O)[C@H]1CC[C@]2(C)[C@@H]1[C@H](O)C[C@@H]1[C@@]3(C)CC[C@H](O[C@@H]4O[C@H](CO)[C@@H](O)[C@H](O)[C@H]4O[C@@H]4O[C@H](CO)[C@@H](O)[C@H](O)[C@H]4O)C(C)(C)[C@@H]3CC[C@]12C	NCI-H358	MTT	72 h	IC20	> 100 µM
Cc1c(-c2cccc(C(F)(F)F)c2)sc2[nH]c(=O)n([C@H](C)c3cccc4ccccc34)c(=O)c12	HCC827	–	10 µM	inhibition	> 80%
Cc1cc(C)cc(COc2cc3c(cc2OCc2cc(C)cc(C)c2)[C@H]2C[C@](O)(Cc4cn(CCOCCOCCOCCNC(=O)[C@@H](CC(C)C)NC(=O)[C@@H](O)[C@H](N)Cc5ccccc5)nn4)C[C@H](C)N2CC3)c1	ASPC1	MTT	–	IC50	0.63 µM
COc1ccc(-c2ccc(-c3ccc(C(=N)N)nc3)s2)cc1Cl	SNB-19	SRB	–	GI50	1.7 µM
Cc1cc(C)cc(COc2cc3c(cc2OCc2cc(C)cc(C)c2)C2CC(O)(Cc4cn(CCCCCCNc5ccc6c(c5)C(=O)N(C5CCC(=O)NC5=O)C6=O)nn4)CC(C)N2CC3)c1 (stereo not drawn)	ASPC1	MTT	–	IC50	1.23 µM
CCc1ncn(CC(c2c[nH]c3ccc(C)cc23)c2c[nH]c3ccc(C)cc23)c1C(=O)OC	HaCaT	MTS	20 µM, 24 h	inhibition	23%
Cc1cc(C)cc(COc2cc3c(cc2OCc2cc(C)cc(C)c2)[C@H]2C[C@](O)(Cc4cn(Cc5cccnc5)nn4)C[C@H](C)N2CC3)c1	ASPC1	MTT	–	IC50	0.674 µM
COC(=O)c1c(C)ncn1CC(c1c[nH]c2ccccc12)c1c[nH]c2ccccc12	HaCaT	MTS	20 µM, 24 h	inhibition	9.7%
C/C=C/C(=O)Nc1ccc(CCn2cc(C[C@@]3(O)C[C@@H]4c5cc(OCc6cc(C)cc(C)c6)c(OCc6cc(C)cc(C)c6)cc5CCN4[C@@H](C)C3)nn2)cc1	ASPC1	MTT	–	IC50	0.87 µM
COC(=O)c1c(C)ncn1CC(c1cn(C)c2ccccc12)c1cn(C)c2ccccc12	HaCaT	MTS	20 µM, 24 h	inhibition	12.6%
Cc1cc(C)cc(COc2cc3c(cc2OCc2cc(C)cc(C)c2)[C@H]2C[C@](O)(Cc4cn(Cc5ccc(Cl)c(Cl)c5)nn4)C[C@H](C)N2CC3)c1	ASPC1	MTT	–	IC50	0.606 µM
COC(=O)c1c(C)ncn1CC(c1c[nH]c2cc(Br)ccc12)c1c[nH]c2cc(Br)ccc12	HaCaT	MTS	20 µM, 24 h	inhibition	28.8%
Cc1ccc(Cn2cc(C[C@@]3(O)C[C@@H]4c5cc(OCc6cc(C)cc(C)c6)c(OCc6cc(C)cc(C)c6)cc5CCN4[C@@H](C)C3)nn2)cc1	ASPC1	MTT	–	IC50	0.56 µM
COc1cc(Nc2nccc(-c3cnn4nc(OC)ccc34)n2)cc(C(F)(F)F)c1	HCC1569	ATP luminescence	–	IC50	> 3 µM
Cc1cc(C)cc(COc2cc3c(cc2OCc2cc(C)cc(C)c2)[C@H]2C[C@](O)(Cc4cn(Cc5cc(C(F)(F)F)cc(C(F)(F)F)c5)nn4)C[C@H](C)N2CC3)c1	ASPC1	MTT	–	IC50	0.836 µM
CCCCCCCCCCCCCCCCOP(=O)([O-])OCC[N+](C)(C)C	HaCaT	MTS	20 µM, 24 h	inhibition	45.5%
